Published values from different studies.
Lines come from different studies, so protocols differ.
Target: Mitogen-activated protein kinase kinase kinase 3 (MAP3K3, Homo sapiens, UniProt Q99759)
Residues used in one study (Q99759 1-626): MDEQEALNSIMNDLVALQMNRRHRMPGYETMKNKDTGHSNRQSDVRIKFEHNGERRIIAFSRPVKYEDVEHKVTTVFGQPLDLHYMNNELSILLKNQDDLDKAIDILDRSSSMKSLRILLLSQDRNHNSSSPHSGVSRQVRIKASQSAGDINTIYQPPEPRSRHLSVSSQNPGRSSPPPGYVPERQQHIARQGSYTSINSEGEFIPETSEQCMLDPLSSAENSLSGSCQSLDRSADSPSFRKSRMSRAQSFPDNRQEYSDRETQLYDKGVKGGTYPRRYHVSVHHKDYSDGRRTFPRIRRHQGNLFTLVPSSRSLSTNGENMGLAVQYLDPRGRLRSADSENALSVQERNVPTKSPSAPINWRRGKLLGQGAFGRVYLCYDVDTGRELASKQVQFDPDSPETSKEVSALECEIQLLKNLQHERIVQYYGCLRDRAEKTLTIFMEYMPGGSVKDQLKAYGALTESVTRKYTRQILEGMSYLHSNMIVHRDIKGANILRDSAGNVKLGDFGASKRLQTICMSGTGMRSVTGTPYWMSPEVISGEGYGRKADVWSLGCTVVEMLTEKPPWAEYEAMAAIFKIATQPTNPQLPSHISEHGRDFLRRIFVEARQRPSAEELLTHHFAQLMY

SMILES | effect on | action | method | concentration | measurement | result
COc1cc(Cl)c(C(=O)N[C@@H](CN[C@H]2CC[C@@H](N)CC2)Cc2ccc(C#N)cc2)cc1-c1ccc(CN[C@H](C)c2ccc(C)cc2)o1 | enzyme activity | inhibitor | – | 1 µM | remaining activity | 95%
COc1cc2c(N3CCN(C(=O)Nc4ccc(OC(C)C)cc4)CC3)ncnc2cc1OCCCN1CCCCC1 | cell-free assay | – | – | 0.5 µM | remaining signal | 106%
CS(=O)(=O)c1cc(C2(NC(=O)c3cncc4c3cnn4-c3ccc(F)cc3)CC2)ccn1 | cell-free assay | – | competition with immobilised ligand | 1 µM | remaining binding | 92%
O=C1NC(=O)c2cc(Nc3ccc(F)cc3)c(Nc3ccc(F)cc3)cc21 | cell-free assay | – | – | 0.5 µM | remaining signal | 102%
COc1ccc(F)cc1C(=O)NCc1ccc(-c2nn([C@@H](C)C(F)(F)F)c(N)c2C(N)=O)cc1 | target engagement in cells | inhibitor | chemoproteomics | 10 µM | inhibition | -38.5%
O=C(Nc1cnn(-c2csc(C(=O)NC3COC3)c2)c1)Nc1ccccc1Cl | enzyme activity | inhibitor | – | 5 µM | remaining activity | 113%
CC(C)(C)c1nc(-c2cccc(NS(=O)(=O)c3c(F)cccc3F)c2F)c(-c2ccnc(N)n2)s1 | enzyme activity | inhibitor | radiometric | 1 µM | remaining activity | 96%
c1cnn2ncc(-c3ccnc(N4CCC45COC5)n3)c2c1 | binding | – | – | 1 µM | remaining binding | 40%
Cn1cc(Cl)c2c(Oc3c(F)cc(Nc4cc(Cl)nc(N)n4)cc3F)ccnc21 | cell-free assay | – | competition with immobilised ligand | 0.1 µM | remaining binding | 90%
Nc1ncnc2occ(-c3ccc(NC(=O)Nc4cc(C(F)(F)F)ccc4F)cc3)c12 | cell-free assay | inhibitor | – | 20 µM | remaining signal | 4.3%
CN([C@@H]1CCc2c(CC(=O)O)c3cc(S(C)(=O)=O)ccc3n2C1)S(=O)(=O)c1ccc(F)cc1 | cell-free assay | – | competition with immobilised ligand | 1 µM | remaining binding | 85%
N#CCCc1ccc2c(c1)-c1[nH]c3ccc([N+](=O)[O-])cc3c1CC(=O)N2 | cell-free assay | – | – | 0.5 µM | remaining signal | 83.3%
CCS(=O)(=O)c1cc2cc(C[C@@](O)(CC(C)(C)c3ccc(F)cc3C(N)=O)C(F)(F)F)[nH]c2cn1 | cell-free assay | – | competition with immobilised ligand | 1 µM | remaining binding | 90%
Cc1ccc(C(=O)NCc2ccsc2)cc1C#Cc1cn(C(C)C)c2ncnc(N)c12 | enzyme activity | inhibitor | – | 1 µM | activity vs control | 70%
C[C@H](c1ccc(F)cc1)N(Cc1cccc(C(=O)O)c1)C(=O)c1cnc2ccccc2c1 | cell-free assay | – | competition with immobilised ligand | 1 µM | remaining binding | 100%
COc1cc(Nc2c(C#N)cnc3cc(OCCCN4CCN(C)CC4)c(OC)cc23)c(Cl)cc1Cl | cell-free assay | – | – | 0.5 µM | remaining signal | 11.8%
